# Screening data deposited in PubChem BioAssay by several laboratories.
# FAS-TE inh – FAS thioesterase (human) inhibition | AID 602261 | inhibition, % at 15 µM | recombinant FAS-TE, OMFH fluorogenic substrate, fluorescence endpoint | 0.67% of 360,000 active;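 active = compounds whose normalised, plate-corrected inhibition of enzyme fluorescence in the single-dose primary screen is 50% or more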;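 also: 0% = DMSO with enzyme and 100% = substrate without enzyme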
# MT1-MMP act inh – inhibitors of human MT1-MMP activation. P50281. HT1080 RFP-PRO-GFP cells, GFP/RFP ratio fluorescence, overnight; percent of plate control window, DMSO zero. GFP/RFP ratio change, % at 20 µM. 0.061% of 360,000 active. AID 651647;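 active = GFP/RFP ratio change of at least 30% with cell ATP level not reduced by more than half and red fluorescence within 50% of control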
#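 system = RFP-PRO-GFP reporter HT1080 cells | dosing = 20 µM single dose, 1% DMSO | timing = overnight cell settling, then overnight compound exposure, 37 °C, 5% CO2 | read-out basis = GFP/RFP fluorescence ratio | controls = DMSO and RFP-L50D-GFP cell wells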
# SKN-1 block – inhibitors of C. elegans SKN-1; C. elegans VP596 Pgst-4::GFP/RFP ratio, acrylamide-induced, 24 h; inhibition, % at 21.8 µM; 0.49% of 360,000 active;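 active = interference check ratio from 0.5 to 1.5 plus GFP to RFP signal ratio inhibition reaching or exceeding a fixed threshold, cut at about 30% in these data, passing the limit was not always enough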
# DAGLB inhibitor – diacylglycerol lipase beta (human) inhibition | Q8NCG7 | HEK293T DAGLB membrane lysate, EnzChek fluorogenic substrate | inhibition, % at 5.17 µM | 0.059% of 340,000 active; in the data active = inhibition above about 34%;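 also: 0% = enzyme with vehicle and 100% = wells lacking enzyme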
# Target sequence (Q8NCG7 whole entry, looked up): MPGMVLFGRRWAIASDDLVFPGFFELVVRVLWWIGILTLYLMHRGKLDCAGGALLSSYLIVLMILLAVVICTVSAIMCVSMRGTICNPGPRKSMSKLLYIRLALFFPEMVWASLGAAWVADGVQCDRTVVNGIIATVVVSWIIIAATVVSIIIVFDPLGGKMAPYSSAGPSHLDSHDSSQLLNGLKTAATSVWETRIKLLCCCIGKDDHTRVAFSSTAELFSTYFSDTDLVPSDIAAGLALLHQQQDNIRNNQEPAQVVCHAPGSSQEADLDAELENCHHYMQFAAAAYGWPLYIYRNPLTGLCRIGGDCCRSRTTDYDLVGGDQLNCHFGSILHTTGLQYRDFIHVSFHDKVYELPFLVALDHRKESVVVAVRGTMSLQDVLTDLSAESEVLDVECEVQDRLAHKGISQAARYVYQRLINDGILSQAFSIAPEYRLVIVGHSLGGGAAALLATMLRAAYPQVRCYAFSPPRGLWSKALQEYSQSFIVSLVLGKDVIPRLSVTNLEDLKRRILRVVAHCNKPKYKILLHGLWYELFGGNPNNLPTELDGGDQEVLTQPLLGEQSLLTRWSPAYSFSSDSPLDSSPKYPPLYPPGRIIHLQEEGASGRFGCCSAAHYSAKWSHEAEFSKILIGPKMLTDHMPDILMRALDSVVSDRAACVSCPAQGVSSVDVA
# iPSC survival up – enhancers of human iPSC single-cell survival; hiPSC single-cell survival, ATPlite luminescence; 100% = ROCK inhibitor wells, 0% = DMSO; survival enhancement, % at 20 µM; 0.044% of 360,000 active; AID 602274; in the data active = survival enhancement above about 18%;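 also: cells exposed to compounds for 16 hours before the ATP read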
# FAS-TE inh conf – confirmation of human fatty acid synthase thioesterase inhibitors. shares compounds with FAS-TE inh. recombinant FAS-TE, OMFH fluorogenic substrate, fluorescence. inhibition, % at 15 µM. 45% of 2,300 active;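 active = compounds inhibiting the enzyme by at least 50% at 15 µM in any one of the replicates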;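 also: 0% = enzyme with DMSO only and 100% = wells lacking enzyme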
# * hit, by the source's call; · = no result shown. Hits are enriched below; roughly 1.3% of the tested compounds scored in any of these assays.
SMILES,FAS-TE inh,MT1-MMP act inh,SKN-1 block,DAGLB inhibitor,iPSC survival up,FAS-TE inh conf
COc1ccc(NC(=O)c2cccc(Oc3ccc([N+](=O)[O-])cc3Cl)c2)cc1,52*,2,2,-4,0,9
Cn1c(-c2ccc(Br)o2)nc2ccccc21,-8,0,14,-2,-2,·
CN(Cc1cn(Cc2ccc(Cl)cc2)nn1)C1CN(Cc2cn(Cc3ccc(Cl)cc3)nn2)S(=O)(=O)C1 (centres undefined),5,5,8,·,0,·
O=C1[C@H]2[C@@H](c3ccc(F)cc3)N3C(=O)N(c4cccc(Cl)c4)C(=O)[C@@]3(Cc3ccc(Cl)cc3)[C@H]2C(=O)N1C1CCCCC1,86*,0,25,-2,-2,19
COC(=O)[C@@]1(Cc2ccc(OC)cc2)[C@H]2c3cc(C(=O)N4CCCC4)n(CCc4ccc(OC)c(Br)c4)c3C[C@H]2CN1C(=O)c1ccccc1,73*,-39,15,·,0,15
Cc1sc(NC(=O)c2ccco2)c(C(Nc2ccccn2)c2ccccc2)c1C (centres undefined),60*,-3,4,0,-2,15
CCn1cc(C(=O)NCc2ccc(Cl)cc2)c(=O)c2cc(S(=O)(=O)N(C)C)ccc21,64*,-1,18,2,0,77*
O=C1O[C@@H](c2ccccc2)C[C@@H](O)[C@H](O)CCCc2ccccc21,-12,1,10,·,0,·
Cc1nn(CCc2nn[nH]n2)c2nc(-c3ccc(C4CCCCC4)cc3)cc(C(F)(F)F)c12,69*,13,9,18,0,14
CCCCOc1cccc2c(=O)n(CC(=O)Nc3ccc4c(c3)OCCO4)ccc12,-5,1,5,·,1,·
COC(=O)c1cc(C(=O)OCC(=O)NCc2ccc3c(c2)OCO3)cc([N+](=O)[O-])c1,32,2,-6,0,0,·
CC1Cc2ccccc2N1C(=O)CSc1nc2cc3c(cc2cc1C#N)OCO3 (centres undefined),74*,-31,14,-3,3,32
Cc1cc(C)c(C(=O)COC(=O)c2cc([N+](=O)[O-])ccc2NCCO)cc1C,52*,2,-2,-2,-2,37*
Cc1ccc(C(=O)Nc2ccncc2)cc1[N+](=O)[O-],0,2,4,0,1,·
O=C(NN1C(=O)c2ccccc2NC1c1ccc([N+](=O)[O-])o1)c1ccccc1 (centres undefined),52*,-20,6,2,-1,40
Cc1cc(OCc2nc(N)nc(N)c2-c2ccc(Cl)c(Cl)c2)ccc1[N+](=O)[O-],51*,2,-11,2,-1,12
Cc1nnc(Sc2cc(NCCO)c([N+](=O)[O-])c3nonc23)s1,65*,3,3,-2,0,64*
Cc1ccc(S(=O)(=O)N(C)C[C@@H]2Oc3ccc(NC(=O)Nc4cccc5ccccc45)cc3C(=O)N([C@H](C)CO)C[C@H]2C)cc1,67*,-1,5,3,-2,7
COc1ccccc1C(=O)Nc1nc(-c2ccc(S(=O)(=O)N3CCOCC3)cc2)cs1,52*,-10,9,0,1,23*
CC(C)(C)c1cc(NC(=O)C2(C)CCN2C(=O)C2(c3ccccc3)CCCC2)no1 (centres undefined),22,-22,4,·,0,·
Cc1ccc(NCC(O)C(O)C(O)CO)cc1C (centres undefined),-7,-1,18,-4,-2,·
Cc1nc2scc(-c3ccc(Cl)cc3)c2c(=O)o1,70*,5,0,-1,0,65*
CC(C)OC(=O)c1ccc2ccc(-c3ccccc3)nc2c1,35,0,49,·,0,·
O=C1NC[C@H](Cc2ccccc2)N(C[C@@H]2CCCN2C[C@H](Cc2ccccc2)N2C[C@H](Cc3ccc(O)cc3)N(CCc3ccccc3)C(=O)C2=O)C1=O,5,2,0,·,1,·
COc1cccc(-c2cnc(C(O)c3ccc(Cl)c(F)c3)[nH]2)c1 (centres undefined),7,2,5,·,-1,·
SMILES,FAS-TE inh,MT1-MMP act inh,SKN-1 block,DAGLB inhibitor,iPSC survival up,FAS-TE inh conf
C[C@H](CO)N1C[C@H](C)[C@@H](CN(C)S(=O)(=O)c2ccccc2)OCCCC[C@H](C)Oc2ccc(NC(=O)CCC(F)(F)F)cc2C1=O,-3,·,-18,-4,-2,·
C[C@H](CO)N1C[C@H](C)[C@H](CN(C)Cc2ccc(-c3ccccc3)cc2)Oc2ccc(NS(=O)(=O)c3ccccc3)cc2CC1=O,27,2,1,-3,2,·
CCNC(=O)C1(C)CCCN(C(=O)/C=C/c2ccccc2)C1 (centres undefined),-2,4,6,·,-2,·
COc1ccccc1CNC(=O)COC(=O)c1cnc(C)cn1,-9,-5,-7,-6,3,·
C=C1[C@@H](OC(C)=O)C=C[C@@]2(C)C=CC(=O)[C@@](C)(OC(C)=O)[C@@H]2[C@@H](OC(C)=O)[C@]2(O)[C@@H](C)C(=O)O[C@H]2[C@H]1Cl,-4,0,8,·,-2,·
CCCCOCCCNC(=O)C[C@@H]1C[C@@]2(C(=O)OC)CC(C)(C)CC=C2N(CCc2ccc(OC)c(OC)c2)C1=O,·,-1,-6,·,·,·
C[C@]12C(=O)N(c3ccccc3)C(=O)N1[C@H]1c3ccccc3OC[C@@H]1[C@H]2c1ccccc1,79*,3,2,-13,-2,12
CCOc1ccccc1N(CC(=O)NC1CCCCC1)C(=O)c1nsc(Cl)c1Cl,50*,-7,2,-2,3,18
O=C(Nc1cccc2cccnc12)c1csc([C@@H]2O[C@H](CO)[C@H](O)[C@H](O)[C@H]2O)n1,-6,·,0,·,1,·
C1=C[C@H]2CCCN3CC[C@@H]([C@@H]2[C@]32CO2)[C@H]1CCOCc1ccccc1,-4,5,-1,·,0,·
C=CCSc1nnc(-c2cccnc2)o1,-6,23,5,-1,0,·
Cc1nc2cc(C(F)(F)F)ccc2n1CCNc1nc(-c2ccc([N+](=O)[O-])c(Cl)c2)cs1,52*,6,-13,4,0,30
O=C1[C@H]2[C@@H](c3ccc(F)cc3)N3C(=O)N(c4ccccc4)C(=O)[C@@]3(Cc3ccccc3)[C@H]2C(=O)N1C1CCCCC1,59*,-2,18,-3,-2,36*
CCCC(=O)OCCNc1cc(Sc2nccn2C)c2nonc2c1[N+](=O)[O-],62*,2,8,-2,-1,62*
COc1cccc(C(Nc2ccccn2)c2c(NC(=O)c3ccco3)sc(C)c2C)c1 (centres undefined),54*,-8,2,-1,0,11
CC(C)(C)SCCNC(=O)/C=C/c1cccc([N+](=O)[O-])c1,72*,1,2,0,8,62*
CC(C)(C)NC(=O)C(c1ccc(C#N)cc1)n1c(=O)c(-c2cc3ccccc3[nH]2)nc2ccccc21 (centres undefined),·,-17,15,·,·,·
CN(CCc1ccccc1)C(=O)c1ccc(NC(=O)Cc2ccc(NC(=O)C3CCCN(S(=O)(=O)c4cccc([N+](=O)[O-])c4)C3)cc2)cc1 (centres undefined),72*,5,13,-1,0,22
Cc1nn(-c2ccccc2)c(N2CCCC2)c1/C=N/NC(=O)c1cccc(S(=O)(=O)Nc2ccc(Cl)cc2)c1,50*,-11,10,4,-2,20
Cc1ccc(S(=O)(=O)N(C)C)cc1-n1c(SCC(=O)Nc2ccccc2)nc2ccccc2c1=O,52*,-2,-1,-4,2,32
Cc1c2cnn(CC(=O)NCCN3CCOCC3)c(=O)c2c(C)n1Cc1ccccc1F,-11,5,-7,0,0,·
